Key:
[1] = Antitumor activity against ip dosed mouse EAC implanted in Swiss albino mouse assessed as inhibition of ascitic fluid administered daily for 7 days measured on 9th day relative to control; assay type: functional, Ehrlich
Procedure, shortened: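 Female Swiss albino mice (18-20 g, 6 per group) implanted ip with 2×10^6 EAC cells/0.2 mL. Compound in phosphate buffer pH 7.2 (PBS + 2% Tween 80 when needed) given ip daily from day 2, seven doses; controls received vehicle. Day 9, after a 6 h fast, mice weighed before and after ascitic fluid removal; the difference is tumor weight. %TWI derived from mean test vs control weight.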

[2] = Antitumor activity against ip dosed mouse EAC implanted in Swiss albino mouse assessed as inhibition of ascitic cell administered daily for 7 days measured on 9th day relative to control; assay type: functional, Ehrlich
Procedure, shortened: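 Female Swiss albino mice (18-20 g, 6 per group, test vs vehicle control) given 2×10^6 EAC cells/0.2 mL ip. From day 2, compound in phosphate buffer pH 7.2 (2% Tween 80 in PBS if needed) given ip every 24 h for seven doses. Day 9, after a 6 h fast, ascitic fluid withdrawn and live cells counted by trypan blue and haemocytometer. %TCI derived from mean cells/ml in test vs control.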

SMILES | inhibition (INH) [1] [%] | inhibition (INH) [2] [%]
CCNC(=O)CCC(NS(=O)(=O)c1ccc(Br)c2ccccc12)C(=O)NCC (configuration not stated) | 24.34 | 16.22
NC(=O)CCC(NS(=O)(=O)c1ccc(Br)c2ccccc12)C(N)=O (configuration not stated) | 36.46 | 58.25
CCCNC(=O)CCC(NS(=O)(=O)c1ccc(Br)c2ccccc12)C(=O)NCCC (configuration not stated) | 2.96 | 14.86
CCCCCNC(=O)CCC(NS(=O)(=O)c1ccc(Br)c2ccccc12)C(=O)NCCCCC (configuration not stated) | 22.81 | 10.42
CCCNC(=O)CCC(NS(=O)(=O)c1cccc2ccccc12)C(=O)NCCC (configuration not stated) | 16.15 | 14.21
CC(C)NC(=O)CCC(NS(=O)(=O)c1cccc2ccccc12)C(=O)NC(C)C (configuration not stated) | 17.74 | 43.96
CCCCNC(=O)CCC(NS(=O)(=O)c1cccc2ccccc12)C(=O)NCCCC (configuration not stated) | 14.34 | 16.17
CC(C)CNC(=O)CCC(NS(=O)(=O)c1cccc2ccccc12)C(=O)NCC(C)C (configuration not stated) | 11.93 | 61.96
CNC(=O)CCC(NS(=O)(=O)c1ccc(Br)c2ccccc12)C(=O)NC (configuration not stated) | 20.58 | 10.62
CCNC(=O)CCC(NS(=O)(=O)c1ccc(Cl)c2ccccc12)C(=O)NCC (configuration not stated) | 24.1 | 48.67
CCCNC(=O)CCC(NS(=O)(=O)c1ccc(Cl)c2ccccc12)C(=O)NCCC (configuration not stated) | 18.73 | 39.33
CC(C)NC(=O)CCC(NS(=O)(=O)c1ccc(Cl)c2ccccc12)C(=O)NC(C)C (configuration not stated) | 24.68 | 75.17
CCCCNC(=O)CCC(NS(=O)(=O)c1ccc(Cl)c2ccccc12)C(=O)NCCCC (configuration not stated) | 20.71 | 33.1
CCCCCNC(=O)CCC(NS(=O)(=O)c1cccc2ccccc12)C(=O)NCCCCC (configuration not stated) | 56.62 | 17.64
O=C(CCC(NS(=O)(=O)c1cccc2ccccc12)C(=O)NC1CCCCC1)NC1CCCCC1 (configuration not stated) | 43.58 | 53.76
O=C(CCC(NS(=O)(=O)c1cccc2ccccc12)C(=O)NCc1ccccc1)NCc1ccccc1 (configuration not stated) | 17.04 | 34.46

SMILES | inhibition (INH) [1] [%] | inhibition (INH) [2] [%]
NC(=O)CCC(NS(=O)(=O)c1cccc2ccccc12)C(N)=O (configuration not stated) | 32.19 | 38.34
CNC(=O)CCC(NS(=O)(=O)c1cccc2ccccc12)C(=O)NC (configuration not stated) | 27.42 | 69.32
CCNC(=O)CCC(NS(=O)(=O)c1cccc2ccccc12)C(=O)NCC (configuration not stated) | 24.61 | 27.92
CCCCCCNC(=O)CCC(NS(=O)(=O)c1c(OC)ccc2ccccc12)C(=O)NCCCCCC (configuration not stated) | 5.19 | 14.79
CC(C)CNC(=O)CCC(NS(=O)(=O)c1ccc(Cl)c2ccccc12)C(=O)NCC(C)C (configuration not stated) | 15.2 | 41.28
CCCCCCNC(=O)CCC(NS(=O)(=O)c1ccc(Cl)c2ccccc12)C(=O)NCCCCCC (configuration not stated) | 15.95 | 50.51
O=C(CCC(NS(=O)(=O)c1ccc(Cl)c2ccccc12)C(=O)NCc1ccccc1)NCc1ccccc1 (configuration not stated) | 22.69 | 22.94
CNC(=O)CCC(NS(=O)(=O)c1ccc(Cl)c2ccccc12)C(=O)NC (configuration not stated) | 20.57 | 46.52
NC(=O)CCC(NS(=O)(=O)c1ccc(Cl)c2ccccc12)C(N)=O (configuration not stated) | 55.21 | 48.52
COc1ccc2ccccc2c1S(=O)(=O)NC(CCC(=O)NC1CCCCC1)C(=O)NC1CCCCC1 (configuration not stated) | 13.52 | 4.34
O=C(CCC(NS(=O)(=O)c1ccc(Br)c2ccccc12)C(=O)NCc1ccccc1)NCc1ccccc1 (configuration not stated) | 8.99 | 23.5
COc1ccc2ccccc2c1S(=O)(=O)NC(CCC(=O)NCc1ccccc1)C(=O)NCc1ccccc1 (configuration not stated) | 7.57 | 18.78
[N-]=[N+]=CC(=O)CC[C@H](N)C(=O)O [6-DIAZO-5-OXO-L-NORLEUCINE] | 100 | 100
[N-]=[N+]=CC(=O)OC[C@H](N)C(=O)O [AZASERINE] | 100 | 100
CO[C@@]12[C@H](COC(N)=O)C3=C(C(=O)C(C)=C(N)C3=O)N1C[C@@H]1N[C@@H]12 [MITOMYCIN] | 100 | 100
